Experiments:
[1] = Antioxidant scavenging activity against 2,2'-azobis-amidinopropane-induced peroxyl radicals assessed as total oxyradical scavenging capacity; format: physicochemical; set-up: unit not given here
Procedure, shortened: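 Peroxyl radicals from thermal homolysis of ABAP at 39 °C, with 0.1 mM KMBA and 10 mM ABAP (final) in 100 mM potassium phosphate, pH 7.4. Ethylene in the headspace was measured by GC at 12-min intervals over 60 min. TOSC = 100 − (∫sample/∫control area × 100). rTOSC is the slope of the TOSC vs concentration regression within the linear range.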

[2] = Antioxidant scavenging activity against 2,2'-azobis-amidinopropane-induced peroxyl radicals assessed as total oxyradical scavenging capacity relative to Trolox; format: physicochemical
Procedure, shortened: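 Uses the same ABAP/KMBA ethylene-GC assay: 39 °C, 0.1 mM KMBA, 10 mM ABAP, pH 7.4 phosphate, 60-min time course. TOSC comes from the areas under the kinetic curves, and rTOSC from the slope of TOSC against concentration. Comparative TOSC (cTOSC) expresses each rTOSC relative to the Trolox benchmark.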

SMILES	Activity [1]	Activity [2]
COc1cc(-c2cc(=O)c3c(O)c(O)c(OC)c(OC)c3o2)ccc1O	8.53	1.52
COc1cc(-c2cc(=O)c3c(O)c(OC)c(OC)c(OC)c3o2)ccc1O	4.53	0.81
O=c1c(O)c(-c2ccc(O)c(O)c2)oc2cc(O)cc(O)c12 [QUERCETIN]	40.32	7.17

Second part, the compound after the results:

Activity [1]	Activity [2]	SMILES
1.55	0.28	COc1ccc(-c2oc3cc(OC)c(OC)c(O)c3c(=O)c2OC)cc1OC [ARTEMETIN]
28.96	5.15	C[C@@H]1O[C@@H](OC[C@H]2O[C@@H](Oc3c(-c4ccc(O)c(O)c4)oc4cc(O)cc(O)c4c3=O)[C@H](O)[C@@H](O)[C@@H]2O)[C@H](O)[C@H](O)[C@H]1O [RUTIN]
5.62		Cc1c(C)c2c(c(C)c1O)CCC(C)(C(=O)O)O2 (stereo unspecified) [TROLOX]

From ChEMBL document CHEMBL1155689, “Evaluation of the total peroxyl radical-scavenging capacity of flavonoids: structure-activity relationships” (J Nat Prod, 2000)
